Values joined by “and” are separate entries in the source; they are usually repeats but may differ in a detail not shown here. Identical values can stand only once.
How the values were obtained:
[1] = tested on: E. coli/pET36b-gfp; settings: for Toxic and mutagenic effects on indicator cells E. coli/pET36b-gfp (in words): 150 μM; for The value of the fluorescence of GFP synthesized in biosensor cells, Biosensor E. coli/pET36b-gfp: 150 μM compound in culture medium, IPTG 1 mM
[2] = tested on: E. coli/pRAC-gfp; experiment: microbe, parasite or virus in culture; settings: Escherichia coli, read-out: Inhibition/induction of the synthesis of the reporter protein GFP, E. coli/pRAC-gfp
[3] = MTT cell viability assay, U-937; assay type: cell-based; settings: human, U-937 cells (monocytes)
Outline: (§1)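 Test compound, dissolved in DMSO, was added and cells were cultured for 72 h (37 °C, 5% CO2), three wells per concentration, with untreated cells as control. Then 1% MTT was added for 4 h, DMSO added and mixed 15 min, and OD read at 570 nm.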

[4] = tested on: E. coli/pET36b-gfp; experiment: microbe, parasite or virus in culture; settings: Escherichia coli, read-out: Inhibition/induction of the synthesis of the reporter protein GFP, E. coli/pET36b-gfp
[5] = tested on: E. coli/pRAC-gfp; settings: for Toxic and mutagenic effects on indicator cells E. coli/pRAC-gfp (in words): 150 μM; for The value of the fluorescence of GFP synthesized in biosensor cells, Biosensor E. coli/pRAC-gfp: 150 μM compound in culture medium, 1.5 h
[6] = MTT cell viability assay, MT-4; assay type: cell-based; settings: human, MT-4 cells
Outline: as §1

[7] = tested on: MDCK cells; settings: 48 h, MTT

| SMILES | The value of the fluorescence of GFP synthesized in biosensor cells, Biosensor E. coli/pET36b-gfp [1] | The value of the fluorescence of GFP synthesized in biosensor cells, Biosensor E. coli/pRAC-gfp [5] | Toxic and mutagenic effects on indicator cells E. coli/pET36b-gfp (in words) [1] | inhibition at 150 µM [2] | IC50 at 72 h [3] | inhibition at 150 µM [4] | Toxic and mutagenic effects on indicator cells E. coli/pRAC-gfp (in words) [5] | IC50 at 72 h [6] | CTD50, cytotoxic concentration; the concentration leading to 50% death of cells [7] |
| --- | --- | --- | --- | --- | --- | --- | --- | --- | --- |
| CC[N+](CC)(CCCCCC[N+](CC)(CC)CC/N=C1\C[C@H]2CC[C@]1(C)C2(C)C)CC/N=C1\C[C@H]2CC[C@]1(C)C2(C)C [Compound 3b, N^1,N^1,N^6,N^6-Tetraethyl-N^1,N^6-bis(2-((E)-((1R,4R)-1,7,7-trimethylbicyclo[2.2.1]heptan-2-ylidene)amino)ethyl)hexane-1,6-diaminium bromide] | 495.5 ± 15.2 conventional units | 186.2 ± 22.9 conventional units | neither toxic nor mutagenic effects | < 20% |  | < 20% | neither toxic nor mutagenic effects | 48.3 ± 3.2 µM | 1712 µM and 1712.3 ± 169.8 µM |
| CCN(CC)CC/N=C1\C[C@H]2CC[C@]1(C)C2(C)C [Compound 2, (E)-N^1,N^1-Diethyl-N^2-((1R,4R)-1,7,7-trimethylbicyclo[2.2.1]heptan-2-ylidene)ethane-1,2-diamine] | 512.7 ± 32.4 conventional units | 171.4 ± 14.5 conventional units | neither toxic nor mutagenic effects | < 20% |  | < 20% | neither toxic nor mutagenic effects |  |  |
| CC[N+](CC)(CCCCC[N+](CC)(CC)CC/N=C1\C[C@H]2CC[C@]1(C)C2(C)C)CC/N=C1\C[C@H]2CC[C@]1(C)C2(C)C [Compound 3a, N^1,N^1,N^5,N^5-Tetraethyl-N^1,N^5-bis(2-((E)-((1R,4R)-1,7,7-trimethylbicyclo[2.2.1]heptan-2-ylidene)amino)ethyl)pentane-1,5-diaminium bromide] | 546.9 ± 65.6 conventional units | 168.9 ± 13.5 conventional units | neither toxic nor mutagenic effects | < 20% | 95.8 ± 5.6 µM | < 20% | neither toxic nor mutagenic effects | 57.5 ± 3.8 µM |  |
| CC[N+](CC)(CCCCCCCCC[N+](CC)(CC)CC/N=C1\C[C@H]2CC[C@]1(C)C2(C)C)CC/N=C1\C[C@H]2CC[C@]1(C)C2(C)C [Compound 3d, N^1,N^1,N^9,N^9-Tetraethyl-N^1,N^9-bis(2-((E)-((1R,4R)-1,7,7-trimethylbicyclo[2.2.1]heptan-2-ylidene)amino)ethyl)nonane-1,9-diaminium bromide] | 172.3 ± 6.2 conventional units | 95.9 ± 4.3 conventional units | highly toxic |  | 58.6 ± 3.4 µM |  | highly toxic | 66 ± 5.3 µM |  |
| CC[N+](CC)(CCCCCCCC[N+](CC)(CC)CC/N=C1\C[C@H]2CC[C@]1(C)C2(C)C)CC/N=C1\C[C@H]2CC[C@]1(C)C2(C)C [Compound 3c] | 165.5 ± 8.1 conventional units | 81.7 ± 3.6 conventional units | highly toxic |  |  |  | highly toxic |  | 552.5 ± 49.1 µM |
| CC[N+](CC)(CCCCCCCC[N+](CC)(CC)CC/N=C1\C[C@H]2CC[C@]1(C)C2(C)C)CC/N=C1\C[C@H]2CC[C@]1(C)C2(C)C [Compound 3c, N^1,N^1,N^8,N^8-Tetraethyl-N^1,N^8-bis(2-((E)-((1R,4R)-1,7,7-trimethylbicyclo[2.2.1]heptan-2-ylideneamino)ethyl)octane-1,8-diaminium bromide] |  |  |  |  | 67.2 ± 5.9 µM |  |  | 69.8 ± 2.7 µM |  |
| CC[N+](CC)(CCCCCCCCCC[N+](CC)(CC)CC/N=C1\C[C@H]2CC[C@]1(C)C2(C)C)CC/N=C1\C[C@H]2CC[C@]1(C)C2(C)C [Compound 3e, N^1,N^1,N^10,N^10-Tetraethyl-N^1,N^10-bis(2-((E)-((1R,4R)-1,7,7-trimethylbicyclo[2.2.1]heptan-2-ylidene)amino)ethyl)decane-1,10-diaminium bromide] | 110.7 ± 7.2 conventional units | 56.9 ± 3.1 conventional units | highly toxic |  | 53.6 ± 2.2 µM |  | highly toxic | 66.1 ± 4.4 µM |  |

The next lines start with results.

| The value of the fluorescence of GFP synthesized in biosensor cells, Biosensor E. coli/pET36b-gfp [1] | The value of the fluorescence of GFP synthesized in biosensor cells, Biosensor E. coli/pRAC-gfp [5] | SMILES | Toxic and mutagenic effects on indicator cells E. coli/pET36b-gfp (in words) [1] | inhibition at 150 µM [2] | IC50 at 72 h [3] | inhibition at 150 µM [4] | Toxic and mutagenic effects on indicator cells E. coli/pRAC-gfp (in words) [5] | IC50 at 72 h [6] | CTD50, cytotoxic concentration; the concentration leading to 50% death of cells [7] |
| --- | --- | --- | --- | --- | --- | --- | --- | --- | --- |
| 547.9 ± 40.8 conventional units | 176.9 ± 16.9 conventional units | CC[N+](CC)(CC)CC/N=C1\C[C@H]2CC[C@]1(C)C2(C)C [Compound 4b, N,N,N-Triethyl-2-((E)-((1R,4R)-1,7,7-trimethylbicyclo[2.2.1]heptan-2-ylidene)amino)ethanaminium bromide] | neither toxic nor mutagenic effects | < 20% | > 100 µM | < 20% | neither toxic nor mutagenic effects | > 100 µM |  |
| 466.46 ± 4.1 conventional units | 170.87 ± 8.9 conventional units | CC[N+](CC)(CC/N=C1\C[C@H]2CC[C@]1(C)C2(C)C)Cc1ccc(C[N+](CC)(CC)CC/N=C2\C[C@H]3CC[C@]2(C)C3(C)C)cc1 [Compound 3g, (R,R,E)-N,N′-(1,4-Phenylenebis(methylene))bis(N,N-diethyl-2-((E)-((1R,4R)-1,7,7-trimethylbicyclo[2.2.1]heptan-2-ylidene)amino)ethanaminium) bromide] | neither toxic nor mutagenic effects | < 20% | 54.9 ± 2.6 µM | < 20% | neither toxic nor mutagenic effects | 40.5 ± 3 µM |  |
| 535.72 ± 307 conventional units | 189.21 ± 17.7 conventional units | CC[N+](C)(CC)CC/N=C1\C[C@H]2CC[C@]1(C)C2(C)C [Compound 4a, N,N-Diethyl-N-methyl-2-((E)-((1R,4R)-1,7,7-trimethylbicyclo[2.2.1]heptan-2-ylidene)amino)ethanaminium iodide] |  | < 20% | 58.6 ± 4.6 µM | < 20% |  | > 100 µM |  |
| 51.3 ± 4.6 conventional units | 49.3 ± 2.1 conventional units | CC[N+](CC)(CCCCCCCCCCCC[N+](CC)(CC)CC/N=C1\C[C@H]2CC[C@]1(C)C2(C)C)CC/N=C1\C[C@H]2CC[C@]1(C)C2(C)C [Compound 3f, N^1,N^1,N^12,N^12-Tetraethyl-N^1,N^12-bis(2-((E)-((1R,4R)-1,7,7-trimethylbicyclo[2.2.1]heptan-2-ylidene)amino)ethyl)dodecane-1,12-diaminium bromide] | highly toxic |  | 15.9 ± 1.1 µM |  | highly toxic | 40.4 ± 3.9 µM |  |

Source: publication PMC7126328 (Bioorganic & Medicinal Chemistry, 2013)
